Most compounds without a hit are left out; they make up all but 1.1% or so of the library.
Diaphorase inh – inhibits diaphorase or chemically oxidizes, flagging diaphorase assay artifacts. AID 1217. inhibition, % at 20 µM. 190,000 tested, 0.69% active. diaphorase resazurin-to-resorufin fluorescence, NADH, 16 min; bacterial (C. kluyveri) enzyme, not human;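 active means primary screen inhibition at 20 µM above a set limit, cut at about 50% in these data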
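material = Clostridium kluyveri diaphorase enzyme | amount = 0.14 U/mL diaphorase, enzyme working solution | schedule = incubation 16 min, room temperature | detection = fluorescence of resorufin formed from resazurin, Ex 544/Em 590 nm | benchmarks = positive control minus NADH, DMSO neutral control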
DTT redox prof – compounds producing H2O2 with reducing agent – biochemical, NIH compound library profiling, artefact control for MLSCN library redox annotation, primary screen; DTT-dependent redox cycling H2O2, phenol red/HRP absorbance; 100% = 100 µM peroxide control, 0% = buffer; activation, % at 10 µM; 200,000 tested, 0.03% active; AID 878;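 active means activation of at least 50% relative to the plate's high and low controls in the primary single-dose screen; inactive means activation below 50%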;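 further: compound incubated with DTT at 0.8 mM final as the reducing agent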
G6PDH counter – counter-screen for G6PDH assay hits: L. mesenteroides G6PDH inhibition; Purified L. mesenteroides G6PDH, diaphorase/resazurin coupled fluorescence, 45 min; AID 1020; inhibition, % at 5 µM; 200,000 tested, 0.12% active; in the data active means inhibition above about 50%
PMI act – increases human mannose-6-phosphate isomerase activity; activation factor at 20 µM; P34949; purified human PMI, coupled resazurin fluorescence, 20 min; active compounds read high; 1 = vehicle control, 0 substrate-free wells; AID 1214; 190,000 tested, 0.005% active;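 active means activation factor of 2 or more at 20 µM, relative to plate controls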
Target sequence (P34949 whole entry, looked up): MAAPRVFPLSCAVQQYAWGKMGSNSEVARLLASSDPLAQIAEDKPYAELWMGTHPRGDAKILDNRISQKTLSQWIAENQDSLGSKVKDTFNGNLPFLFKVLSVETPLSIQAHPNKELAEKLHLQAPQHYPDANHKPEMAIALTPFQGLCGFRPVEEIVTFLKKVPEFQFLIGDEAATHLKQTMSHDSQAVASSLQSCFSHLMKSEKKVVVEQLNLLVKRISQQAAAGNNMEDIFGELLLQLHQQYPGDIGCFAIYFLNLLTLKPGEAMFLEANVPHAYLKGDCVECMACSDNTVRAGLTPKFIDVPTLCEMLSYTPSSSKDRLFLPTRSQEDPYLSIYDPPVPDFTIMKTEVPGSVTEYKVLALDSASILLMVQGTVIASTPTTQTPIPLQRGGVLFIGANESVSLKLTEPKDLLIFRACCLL
Diaphorase act – activates diaphorase or chemically reduces, flagging diaphorase assay artifacts; Diaphorase/resazurin coupled assay, resorufin fluorescence, 16 min; active compounds read high; 1 = vehicle wells, 0 = NADH-free wells; activation factor at 20 µM; 190,000 tested, 0.005% active; AID 1229;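 active means diaphorase activity raised at least twofold by the compound at 20 µM; inactive means activation factor below 2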
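System – purified diaphorase enzyme from Clostridium kluyveri · Input – enzyme 0.07 U/mL final · Also added – final NADH 0.114 mM, resazurin 0.1 mM · Measured by – fluorescence of resorufin, 544 nm excitation, 590 nm emission · Timing – 16 min enzyme reaction, ambient temperature · Measure – resorufin increase flagging diaphorase activators or reducers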
PMI act satM6P – activators of human phosphomannose isomerase at near-saturating mannose 6-phosphate; 190,000 tested, 0.34% active; activation factor at 20 µM; coupled PMI enzyme assay, resazurin fluorescence, 20 min; active compounds read high; 1 = untreated enzyme, 0 = substrate-free blank; P34949;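 active means activation factor of 2 or more at 20 µM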
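Test system: human PMI in coupled enzyme assay; Input: PMI at 15 ng/mL final; Medium: HEPES buffer, pH 7.4; Schedule: 20 min incubation at room temperature; Technique: resorufin fluorescence at Ex 544/Em 590 nm; Compound: 20 µM single dose; Probe or stimulus: Near-saturating mannose-6-phosphate, 1.0 mM.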
Large screens that a line does not name were inactive.

CCC(=O)Nc1ccc(OC)cc1OC	none
Cc1ccc(C)c(N(CC(=O)N/N=C/c2ccc(-c3ccc([N+](=O)[O-])cc3)o2)S(=O)(=O)c2ccccc2)c1	none
COc1ccc(/C=C/C(=O)Nc2cc(S(=O)(=O)N3CCOCC3)ccc2C)cc1OC	none
Cc1ccc(S(=O)(=O)N2CCCN(S(=O)(=O)c3ccc4ccccc4c3)CC2)cc1	none
Cc1ccc(N/N=C/c2c(C)c(C#N)c(=O)n(C)c2O)cc1C	Diaphorase inh 69
Cc1ccc(CN(Cc2cc3cc4c(cc3[nH]c2=O)OCCO4)Cc2nnnn2Cc2ccco2)cc1	Diaphorase inh 58
Cc1cc2cc(CCNC(=O)C(=O)c3c[nH]c4ccccc34)c(=O)[nH]c2cc1C	Diaphorase inh 70
CC(=O)NC(c1ccco1)c1ccc2cccnc2c1O (configuration not stated)	Diaphorase inh 53
COc1ccc(CCN=C(NS(=O)(=O)c2ccc(Cl)cc2)c2ccccc2)cc1	Diaphorase inh 52
Cc1nc2ccc(Cl)cc2nc(C)/c1=N\O	Diaphorase inh 58
CC(=O)Nc1ccc(C(=O)OCC(=O)NCc2ccc(Cl)cc2)cc1	none
Oc1ccc(/C(Cc2ccccn2)=N\Nc2ccccc2)c(O)c1	PMI act satM6P 2.5
CC1=C(CC(=O)c2ccccc2)C(=O)c2ccccc2C1=O	G6PDH counter 56
Cc1cccc(C(=O)NC(=S)NNC(=O)c2ccc(Cl)cc2)c1	none
CC(=O)/C(=N\Nc1ccc(Cl)cc1)Sc1nnc(-c2ccccc2)n1-c1ccccc1	PMI act satM6P 2
CCn1c(CNC(=O)Cc2ccc(OC)cc2)nnc1SCCOc1ccccc1	none
CC(C)(C)C(=O)OCCNc1nc(-c2ccccc2)nc2ccccc12	none
CCOC(=O)c1c(C)n(C)c2cc(OCCN(CC)CC)ccc12	none
O=C(CSc1nnnn1-c1ccc(F)cc1)c1ccc(O)c(O)c1	Diaphorase inh 50.1
O=C(c1cc(COc2ccc(F)cc2Cl)on1)N1CCC(c2ccncc2)CC1	Diaphorase inh 68.0
CCOc1cc(CNc2ccc(O)cc2)ccc1OCc1ccc(Cl)cc1Cl	Diaphorase inh 66
O=C(N/N=C1/C(=O)c2cccc3cccc1c23)c1ccc(Cl)cc1	Diaphorase inh 68
COCCNC(=O)C(c1ccc(F)cc1)N(C(=O)CCC(=O)Nc1nccs1)c1cccc(C)c1 (configuration not stated)	none
COc1cc(OC)cc(C(=O)NC(=S)NNC(=O)c2cnccn2)c1	Diaphorase inh 68
CCCC(=O)OCCNc1cc(SCCC(=O)OC)c2nonc2c1[N+](=O)[O-]	Diaphorase inh 75
COc1ccc(N(C)C(=O)Nc2ccc3nsnc3c2)cc1	Diaphorase inh 62
CCC(=O)NC(c1ccc(C)cc1)c1cc([N+](=O)[O-])c2cccnc2c1O (configuration not stated)	none
COc1ccc(/C=C/C(=O)NC(=S)NNC(=O)c2cccnc2)cc1OC	Diaphorase inh 82
CCCCC(=O)c1ccc(O)cc1O	none (no result: Diaphorase inh, G6PDH counter, PMI act, Diaphorase act, PMI act satM6P)
COc1ccc(C(=O)NCCSc2ccccc2)cc1	none
CC12CN(C(=S)Nc3ccccc3)CC(C)(CN(C(=S)Nc3ccccc3)C1)C2=O	none
Cc1cccnc1NC1OC(=O)c2ccccc21 (configuration not stated)	none
Cc1ccc(NC(=O)Nc2ccc(S(N)(=O)=O)cc2)cc1	none
COC(=O)c1c(NC(=O)CSc2nc3ccccc3c(=O)n2Cc2ccco2)sc(C)c1C	none
Cn1ncnc1SCc1cn2cccnc2n1	none
